Efflux pump inh = inhibitors of Candida antifungal efflux pumps expressed in yeast; S. cerevisiae Candida pump triplex, Nile Red efflux; AID 485275; inhibition, % at 10 µM; 330,000 compounds, 0.44% hits;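 active = plate passing quality check with inhibition over a set limit, or well fluorescence over plate mean plus 4 SD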;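 note: Nile Red retained in pooled yeast measured as flow cytometry median fluorescence; 0% = buffer negative control and 100% = Enniatin B positive control; higher means more Nile Red kept so more efflux inhibition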
SMARCA2 act = SMARCA2 function activation, primary screen | 370,000 compounds, 1% hits | activation, % at 9.1 µM | MG213 cells, MMTV-luciferase reporter, dexamethasone, overnight; in the data active = activation above about 7.8%;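 note: 0% = vehicle wells and 100% = reference activator wells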
TbMetRS inhib = blocks T. brucei methionyl-tRNA synthetase activity; inhibition, % at 11.9 µM; 360,000 compounds, 0.4% hits; AID 624268; purified T. brucei MetRS, ATP depletion, Kinase-Glo luminescence;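 active = inhibition above a per-plate cutoff of the control wells' mean inhibition plus 3 SD, cut at about 5.5% in these data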;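 note: 0% = DMSO wells median and 100% = median of wells with control inhibitor compound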
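Dosing: 11.9 µM compound single dose, 0.9% DMSO; Assay system: purified T. brucei MetRS enzyme; Measured by: Kinase-Glo luciferase luminescence reporting remaining unconsumed ATP; Schedule: 15 min plus 2 h at 25 °C.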
H9c2 TAG inh = triacylglycerol accumulation inhibition. 230,000 compounds, 0.66% hits. AID 651582. H9c2 cells, Nile Red lipid (TAG) fluorescence; cells loaded with 200 µM oleic acid. inhibition, % at 12.5 µM;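 active = pattern-corrected inhibition of lipid staining of at least 50% with the nuclear-stain viability signal not falling by more than 50%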;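 note: 0% = DMSO wells and 100% = triacsin C control wells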
AHR activator = activates the human aryl hydrocarbon receptor; P35869; AHR-responsive luciferase reporter cells, luminescence; activation, % at 5 µM; 320,000 compounds, 2.5% hits; in the data active = activation above about 47%;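 note: 0% = vehicle wells and 100% = reference agonist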
Cmpd fluor yeast = counter-screen for efflux pump inhibitors: compound fluorescence; shares compounds with Efflux pump inh; S. cerevisiae AD/pABC3, flow cytometry; fluorescence ratio to DMSO, % at 10 µM; 1,700 compounds, 4% hits;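 active = fluorescence ratio to DMSO above its plate's cutoff, the plate mean ratio plus 5 SD, cut at about 210% in these data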;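 note: unstained yeast with no Nile Red so the signal is compound autofluorescence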
Mdr1 pump inh = inhibitors of Candida albicans Mdr1 efflux pump. shares compounds with Efflux pump inh. S. cerevisiae AD/CaMDR1, Nile Red efflux, flow cytometry. inhibition, % at 10 µM. 1,700 compounds, 1% hits. AID 588518; in the data active = inhibition above about 26%;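 note: 0% = DMSO vehicle and 100% = reference inhibitor; higher means more Nile Red retained so more efflux inhibition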
Cdr2 pump inh = blocks the Candida albicans Cdr2 efflux pump in yeast; shares compounds with Efflux pump inh; S. cerevisiae AD/CaCDR2, Nile Red retention, flow cytometry; Nile Red retention ratio vs DMSO, % at 10 µM; 1,700 compounds, 4% hits; AID 588520; in the data active = Nile Red retention ratio vs DMSO above about 190%;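 note: higher ratio means more blocking of Cdr2 efflux of the dye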
Cdr1 pump inh = inhibitors of Candida albicans Cdr1 efflux pump; shares compounds with Efflux pump inh; S. cerevisiae AD/CaCDR1, Nile Red efflux, flow cytometry; inhibition, % at 10 µM; 1,700 compounds, 1% hits; AID 588522;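 active = inhibition above the screen-wide mean plus twice its standard deviation, cut at about 32% in these data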
Active calls of the source: *; x = not tested or not shown. A selection: hits, their analogues and other compounds. The true share with any hit is near 4.1%.

SMILES	Efflux pump inh	SMARCA2 act	TbMetRS inhib	H9c2 TAG inh	AHR activator	Cmpd fluor yeast	Mdr1 pump inh	Cdr2 pump inh	Cdr1 pump inh
CC(Oc1ccc([N+](=O)[O-])cc1Cl)C(=O)Nc1ccc(C(N)=O)cc1 (stereo unspecified)	2.3*	-1.4	0.6	x	2.4	103.4	-0.2	90.9	-0.1
CC(=O)N1CCN(C2=Nc3ccccc3Sc3ccccc32)CC1	x	6.8	x	x	x	x	x	x	x
Nc1ccc2c3c(cccc13)CC2	1.8*	-0.3	-0.9	-17.5	54.5*	122.3	-0.2	120.5	0.1
COC(=O)[C@]12C[C@H](CC(=O)N3CCCC3)C(=O)N(CCc3ccc(OC)c(OC)c3)C1=C[C@H](C1CCCC1)O[C@@H]2C	x	-1.5	x	x	x	x	x	x	x
COC(=O)[C@]12C[C@H](CC(=O)N3CCCC3)C(=O)N(Cc3ccco3)C1=C[C@H](C(C)C)O[C@@H]2C1CC1	x	-3.2	x	x	x	x	x	x	x
CCCCCCCCCCCCCCCC[n+]1ccc(/C=N/O)cc1	2.0*	-7.6	-0.2	x	3.1	108.3	-0.2	118.0	0.0
O=C(N[C@@H](Cc1cccnc1)C(=O)N1CCC[C@H]1C(=O)NCCc1ccccc1Cl)c1ccc(Cl)cc1Cl	x	-3.8	x	x	x	x	x	x	x
CCN1C(N(C)CCc2cccs2)=N[C@@H](c2ccccc2)C(C(=O)OC)=C1C	-0.1	0.6	0.2	-10.5	3.8	x	x	x	x
O=c1oc2cc(O)ccc2cc1-c1nc2c(s1)CCc1ccccc1-2	0.5	-1.6	-0.9	-77.7	13.7	x	x	x	x
O=C(NCc1ccccc1)[C@@H]1CCCN1C(=O)[C@H]1CCCN1C(=O)c1c(F)cccc1F	x	-4.8	x	x	x	x	x	x	x
CC(C)CCN1CCC(n2nccc2NC(=O)C2CCOC2)CC1 (stereo unspecified)	1.4*	-1.1	-0.2	x	2.6	99.0	-0.2	111.6	0.0
CC(=O)CC[C@H]1CC[C@]2(CCCN(S(C)(=O)=O)C2)O1	x	-5.0	x	x	x	x	x	x	x
O=C(c1ccc2c(c1)OCO2)N1CCC2(CC1)Oc1ccc(F)cc1C(=O)C21CC(c2ccccc2)=NO1 (stereo unspecified)	84.9*	0.0	0.2	-2.4	7.2	92.1	81.5*	94.0	49.5*
CN(C)c1ccc(N2C(=NC(=O)CCc3ccccc3)SC3CS(=O)(=O)CC32)cc1 (stereo unspecified)	1.0*	-0.7	-0.5	x	4.0	121.2	0.9	99.3	0.1
CSc1nc(-c2ccccc2)nc(N2CCOCC2)c1C(C)=O	-0.1	0.8	1.0	10.6	68.8*	97.2	-0.2	103.8	0.0
CCOC(=O)c1cccc(NC(=O)c2ccc(NC(=O)c3ccco3)cc2)c1	-0.4	-0.8	-0.7	x	-10.1	87.6	-0.3	95.4	-0.1
CN1CC=C(c2ccc(C(F)(F)F)cc2)N(c2ccccc2)C1=O	x	-0.1	x	x	x	x	x	x	x
COc1ccccc1N=Nc1c(O)[nH]c2ccc(Br)cc12	0.4*	-2.5	0.0	x	45.8	106.7	-0.1	116.2	0.1
CC(=O)Nc1cccc(NC(=O)c2ccc3[nH]c(C)c(C)c3c2)c1	-0.1	-1.7	0.5	x	2.5	x	x	x	x
C(=C\c1ccc2ccccc2n1)/c1ccccc1	0.0	0.8	-0.5	-5.2	41.4	x	x	x	x
O=C(C1CCCO1)N1CCN(C(=S)Nc2ccc(F)cc2)CC1 (stereo unspecified)	2.5*	-3.6	-0.2	x	-2.0	106.7	0.1	108.3	0.1
CCCCN1CN2Cc3ccc(C)cc3C2CS1(=O)=O (stereo unspecified)	x	-3.3	x	x	x	x	x	x	x
